Source: ChEMBL document CHEMBL4334546, “Discovery of N-(Indazol-3-yl)piperidine-4-carboxylic Acids as RORγt Allosteric Inhibitors for Autoimmune Diseases” (ACS Med Chem Lett, 2020)
pIC50: −log10 of the molar value. In brackets after ≈: the same amount, converted by molar mass.

Assays:
[1] = target: T1, Nuclear receptor ROR-gamma (Homo sapiens, UniProt P51449); assay: Allosteric inhibition of recombinant His6-tagged RORgammat LBD (unknown origin) expressed in Escherichia coli BL21(DE3) assessed as inhibition of biotin-labelled SRC-1 peptide recruitment preincubated for 15 mins followed by biotin-labelled SRC-1 peptide addition and measured after overnight incubation by TR-FRET assay
T1 sequence (P51449 whole entry): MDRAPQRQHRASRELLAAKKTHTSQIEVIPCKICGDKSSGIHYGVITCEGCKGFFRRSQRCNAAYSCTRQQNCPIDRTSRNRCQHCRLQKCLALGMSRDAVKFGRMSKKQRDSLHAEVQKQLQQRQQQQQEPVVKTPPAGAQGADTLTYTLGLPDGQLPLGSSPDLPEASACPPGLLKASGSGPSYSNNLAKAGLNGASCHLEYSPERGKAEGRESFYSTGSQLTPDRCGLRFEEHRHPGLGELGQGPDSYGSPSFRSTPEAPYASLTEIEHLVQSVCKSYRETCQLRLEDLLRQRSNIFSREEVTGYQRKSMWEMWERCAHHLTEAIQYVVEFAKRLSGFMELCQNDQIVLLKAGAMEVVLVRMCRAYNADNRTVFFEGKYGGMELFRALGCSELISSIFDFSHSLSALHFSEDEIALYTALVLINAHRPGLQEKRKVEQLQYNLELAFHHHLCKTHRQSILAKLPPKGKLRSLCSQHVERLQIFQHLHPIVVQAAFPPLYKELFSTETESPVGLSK

[2] = target: T1, Nuclear receptor ROR-gamma; assay: Allosteric inhibition of yeast GAL4 DNA domain-fused RORgammat LBD (97 to 518 residues) (unknown origin) expressed in HEK293T cells after 20 to 22 hrs by steady-glo luciferase assay; assay type: cell-based
[3] = target: T2, Peroxisome proliferator-activated receptor gamma (Homo sapiens, UniProt P37231); assay: Displacement of [3H]rosiglitazone from human recombinant PPARgamma LBD expressed in insect cells measured after 24 hrs by scintillation counting analysis
T2 sequence (P37231 whole entry): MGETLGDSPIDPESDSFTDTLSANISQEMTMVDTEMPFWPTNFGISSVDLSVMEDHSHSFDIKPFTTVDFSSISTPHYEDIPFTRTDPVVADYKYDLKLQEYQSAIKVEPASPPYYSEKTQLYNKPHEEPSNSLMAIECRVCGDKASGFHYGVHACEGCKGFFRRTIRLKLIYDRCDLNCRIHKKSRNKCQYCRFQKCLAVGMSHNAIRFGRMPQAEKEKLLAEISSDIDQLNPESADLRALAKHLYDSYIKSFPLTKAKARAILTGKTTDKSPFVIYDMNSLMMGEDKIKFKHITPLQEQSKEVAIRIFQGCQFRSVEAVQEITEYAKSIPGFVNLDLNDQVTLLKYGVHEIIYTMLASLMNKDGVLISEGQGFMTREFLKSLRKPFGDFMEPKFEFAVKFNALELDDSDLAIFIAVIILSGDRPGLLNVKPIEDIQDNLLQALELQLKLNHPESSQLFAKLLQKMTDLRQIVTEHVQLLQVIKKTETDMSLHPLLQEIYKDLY

[4] = target: T1, Nuclear receptor ROR-gamma; assay: Allosteric inhibition of RORgammaT in IL-1B/IL-23/IL-2/IL-6/T-Activator CD3/28 Dynabeads-stimulated human PBMC cells assessed as reduction in Th17 differentiation by measuring reduction in IL-17A level incubated for 4 days post-cell stimulation by ELISA
[5] = Clearance in Wistar Han rat at 0.5 mg/kg, iv or 1 mg/kg, po by LC-MS/MS analysis; assay type: ADME, organism-based; settings: in vivo
[6] = Half life in Wistar Han rat at 0.5 mg/kg, iv or 1 mg/kg, po by LC-MS/MS analysis; assay type: ADME, organism-based; settings: in vivo
[7] = Volume of distribution in Wistar Han rat at 0.5 mg/kg, iv or 1 mg/kg, po by LC-MS/MS analysis; assay type: ADME, organism-based; settings: in vivo
[8] = Clearance in Beagle dog at 0.25 mg/kg, iv or 0.5 mg/kg, po by LC-MS/MS analysis; assay type: ADME, organism-based, Canis lupus familiaris; settings: in vivo
[9] = Half life in Beagle dog at 0.25 mg/kg, iv or 0.5 mg/kg, po by LC-MS/MS analysis; assay type: ADME, organism-based, Canis lupus familiaris; settings: in vivo
[10] = Volume of distribution in Beagle dog at 0.25 mg/kg, iv or 0.5 mg/kg, po by LC-MS/MS analysis; assay type: ADME, organism-based, Canis lupus familiaris; settings: in vivo
[11] = Oral bioavailability in Wistar Han rat at 1 mg/kg by LC-MS/MS analysis; assay type: ADME, organism-based; settings: in vivo
[12] = Oral bioavailability in Beagle dog at 0.5 mg/kg by LC-MS/MS analysis; assay type: ADME, organism-based, Canis lupus familiaris; settings: in vivo
[13] = Protein binding in rat plasma; assay type: ADME, cell-free; settings: read-out: PPB (converted)
[14] = Protein binding in dog plasma; assay type: ADME, cell-free, Canis lupus familiaris; settings: read-out: PPB (converted)
[15] = Solubility of compound at pH 2; assay type: physicochemical; settings: buffer
[16] = Solubility of compound at pH 7.4; assay type: physicochemical; settings: buffer
[17] = Plasma concentration in C57BL/6 mouse at 1 mg/kg administered as single dose after 2 hrs; assay type: ADME, organism-based
How it was run: (§1)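 Acute pharmacodynamic model: mice received single doses across a dose range, and in this study both plasma compound concentration and Bcl-xL expression in thymocytes were measured to follow RORγt inhibition.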

[18] = Plasma concentration in C57BL/6 mouse at 3 mg/kg administered as single dose after 2 hrs; assay type: ADME, organism-based; how it was run: as §1
[19] = Plasma concentration in C57BL/6 mouse at 10 mg/kg administered as single dose after 2 hrs; assay type: ADME, organism-based; how it was run: as §1
[20] = Plasma concentration in C57BL/6 mouse at 30 mg/kg administered as single dose after 2 hrs; assay type: ADME, organism-based; how it was run: as §1
[21] = Plasma concentration in C57BL/6 mouse at 100 mg/kg administered as single dose after 2 hrs; assay type: ADME, organism-based; how it was run: as §1
[22] = Unbound clearance in Wistar Han rat at 0.5 mg/kg, iv or 1 mg/kg, po by LC-MS/MS analysis; assay type: ADME, organism-based; settings: in vivo
[23] = species: Mus musculus; assay: animal or person; settings: C57BL/6, 2 h, read-out: INH
[24] = species: Mus musculus; assay: animal or person; settings: C57BL/6, 2 h, read-out: INH; remark: listed apart in the source
[25] = species: Mus musculus; assay: animal or person; settings: C57BL/6, 2 h, read-out: INH; remark: listed apart in the source
[26] = species: Mus musculus; assay: animal or person; settings: C57BL/6, 2 h, read-out: INH; remark: listed apart in the source
[27] = species: Mus musculus; assay: animal or person; settings: C57BL/6, 2 h, read-out: INH; remark: listed apart in the source
[28] = species: Mus musculus; assay: animal or person; settings: C57BL/6, 2 h

Compound	pIC50 [1]	pIC50 [2]	clearance [5]	half-life [6]	Vd [7]	clearance [8]	half-life [9]	Vd [10]	bioavailability [11]	bioavailability [12]	fraction unbound [13]	fraction unbound [14]	solubility [15]	solubility [16]	CL free [22]	other results
O=C(O)c1ccc(-c2nn(C(=O)c3c(Cl)cccc3Cl)c3ccccc23)cc1	8.30	6.40														
O=C(O)c1ccc(-c2nn(C(=O)c3c(Cl)cccc3C(F)(F)F)c3cccnc23)c(F)c1	8.22	7.05	76 mL/min/kg	0.4 h	0.8 L/kg	4.5 mL/min/kg	1.4 h	0.4 L/kg	16%	45%	0.013	0.013	< 2 µM	147 µM (≈ 68.2 µg/mL)	5846 mL/min/kg	pIC50 [3]: 5.70; pIC50 [4]: 7.48; concentration at 2 h [17]: 0.18 µM; concentration at 2 h [18]: 0.73 µM; concentration at 2 h [19]: 4.1 µM; concentration at 2 h [20]: 51 µM; concentration at 2 h [21]: 254 µM; inhibition in vivo at 1 mg/kg [23]: 17%; inhibition in vivo at 3 mg/kg [24]: 50%; inhibition in vivo at 10 mg/kg [25]: 69%; inhibition in vivo at 30 mg/kg [26]: 85%; inhibition in vivo at 100 mg/kg [27]: 74%; pIC50 [28]: 6.15
O=C(O)[C@@H]1CCN(c2nn(C(=O)c3c(Cl)cccc3C3CC3)c3cccc(F)c23)C[C@H]1O			13 mL/min/kg	3.7 h	0.6 L/kg	1.4 mL/min/kg	3.1 h	0.3 L/kg	35%	65%	0.013	0.003	28 µM (≈ 12.8 µg/mL)	153 µM (≈ 70.1 µg/mL)	1000 mL/min/kg	
